# Rows were chosen to be rich in hits. Some 2% of all compounds tested hit in one or more screens of this group.
# Xi reactivation – activators of X-chromosome reactivation in mouse fibroblasts; XiGFP mouse fibroblasts, % GFP-positive cells imaging, 3 d; cells co-treated with 5-aza-dC sensitizer; scaled so ellipticine positive control = 100%; hit rate 0.055% among 360,000; activation, % at 7.58 µM;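 active = mean normalized replicate activation at least 10% and every replicate at or above 10%; inconclusive = only one of the two criteria met; inactive = mean below 10% and not all replicates reach 10%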;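 also: 0% = median of on-plate neutral control wells and 100% = ellipticine 6 µM median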
#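 assay system = SV40-immortalized XiGFP fibroblast cells, line 68-5-11 | buffer or medium = DMEM plus 5-aza-dC sensitizer | doses = single-point pinned compound dosing | times = 3-day compound exposure, then 15 min fixation at room temperature | benchmarks = positive control ellipticine, 6 µM final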
# E-selectin induc – E-selectin induction on HUVECs; AID 686992; P16581; hit rate 0.37% among 260,000; HUVEC E-selectin immunofluorescence imaging; normalized: neutral wells 0, TNF-alpha wells 100; activation, % at 7.58 µM;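 active = mean E-selectin-positive cell signal at least 10% of the positive control, reached in at least 60% of replicates, without over 20% cell loss; inconclusive = no rule given, readout overlaps actives, possibly toxicity-flagged; inactive = the rest, including those meeting only one limit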
#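 Read-out: % PE-positive cells | Test system: HUVEC | Doses: One compound dose added by pin transfer | Buffer or medium: EGM-2 over gelatin coat | Signal: Immunofluorescence imaging | Benchmarks: TNF-alpha, DMSO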
# S100A4 MyoIIA – blocks human S100A4 binding to myosin IIA peptide; P26447; S100A4/TAMRA-MyoIIA peptide fluorescence polarization; inhibition, % at 10.7 µM; hit rate 0.14% among 360,000; AID 652163;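 active = mean inhibition of at least 70% across replicates, with every replicate also reaching that level; inconclusive = mean inhibition reaches 70% but some replicates fall short; inactive = mean inhibition below 70%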
# Target sequence (P26447 whole entry, looked up): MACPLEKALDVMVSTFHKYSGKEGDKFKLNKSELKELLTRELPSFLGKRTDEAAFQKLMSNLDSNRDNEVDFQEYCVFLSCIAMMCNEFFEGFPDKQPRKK
#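 Compound dosing: one dose per compound; test system: human S100A4 monomer with TAMRA-labelled myosin IIA peptide; probe or stimulus: TAMRA-labelled myosin IIA heavy-chain peptide probe, 5 nM; medium: HEPES buffer with Ca2+, pH 7.2; schedule: 5 min incubation before reading; benchmarks: neutral control DMSO, positive control TFP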
# DENV2 CPE rescue – inhibitors of DENV2 cytopathic effect. DENV2-infected cells, cytopathic effect rescue, plate reader. CPE inhibition, % at 9.99 µM. hit rate 1.7% among 350,000. AID 651640; in the data active = CPE inhibition above about 20%, passing the limit was not always enough; inconclusive = no clear call, values can overlap the other calls; tested in BHK-21 cells;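 also: 0% = median of neutral control wells and 100% = median of positive control wells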
# * = called active by the depositor; ? = inconclusive; · = no result shown; + = active, no number.
SMILES,Xi reactivation,E-selectin induc,S100A4 MyoIIA,DENV2 CPE rescue
COc1ccc(N2CCN(CC(O)COc3ccc(C)c(C)c3)CC2)cc1 (stereo not drawn),0,·,-19,0
Cc1ccc(N=C2NC(=O)C(CC(=O)NCc3ccccc3)S2)cc1C (stereo not drawn),0,·,·,·
CCC(=O)N1[C@@H](CO)[C@@H](c2ccc(-c3cccc(OC)c3)cc2)C12CN(C(C)=O)C2,0,0,-5,0
O=C(Nc1ccc(F)cc1)c1ccccc1NC(=O)C1CCCCC1C(=O)O (stereo not drawn),0,·,-6,2
O=C(N/N=C1\CC2CC=CC12)c1ccccc1Cl (stereo not drawn),0,0,0,-4
CCn1c(CNc2ccc(F)cc2)nnc1SCC#N,0,·,11,0
Cc1cccnc1C(NC(=O)C1CCN(CCOc2ccc(F)cc2)CC1)c1ccc(Cl)cc1 (stereo not drawn),0,0,-4,0
C[C@@H]1CN([C@H](C)CO)C(=O)c2cc(NC(=O)Nc3ccc(F)cc3)ccc2O[C@@H](C)CCCCO[C@@H]1CN(C)S(=O)(=O)c1cccs1,-1,1,-8,21*
Cc1cc(C(=O)NC2CCC(C)CC2)c(C)o1 (stereo not drawn),0,0,0,-3
COC(=O)[C@]12C[C@H](CC(=O)NCCCCc3ccccc3)C(=O)N(Cc3ccccc3)C1=C[C@H](C(C)C)O[C@@H]2C1CC1,0,0,5,-12
COc1ccccc1C(CNc1ncnc2sc(C)c(C)c12)N(C)C (stereo not drawn),0,0,-23,46*
O=C(COc1cccnc1[N+](=O)[O-])Nc1ccccc1Sc1ccccc1,0,·,11,32*
C[C@H]1CN([C@@H](C)CO)C(=O)Cc2cc(NC(=O)CCCCCC(=O)Nc3ccccc3N)ccc2O[C@H]1CN(C)Cc1ccc(C(F)(F)F)cc1,1,0,-5,80*
COc1ccccc1NC(=S)N(Cc1cccnc1)Cc1ccco1,0,·,-7,-1
C[C@@H]1CCCCO[C@@H](CN(C)C(=O)Nc2ccc3c(c2)OCO3)[C@H](C)CN([C@H](C)CO)C(=O)c2cc(NS(=O)(=O)c3ccc(Cl)cc3)ccc2O1,0,0,-1,6
COC(=O)/C=C1\S/C(=N/NC(=O)c2ccc(OC)cc2)NC1=O,0,0,4,3
O=C(CCCN1C(=O)[C@H]2CC=CC[C@H]2C1=O)NCc1nc(-c2ccccc2)no1,1,·,-6,6
COCC(=O)NC[C@@H]1[C@H](c2ccc(C3=CCCC3)cc2)[C@H](CO)N1C(=O)C1CC1,0,0,-4,-5
CCNC(=O)C[C@@H]1CC[C@H]2[C@@H](COC[C@@H](O)CN2S(=O)(=O)c2ccccc2F)O1,0,0,-5,23*
Cc1cccc(C)c1OCC(O)Cn1ccnc1C (stereo not drawn),0,-1,0,40*
O=C(CCc1ccccc1Cl)NC1CCCN(c2ccc(C(F)(F)F)cn2)C1 (stereo not drawn),0,·,179*,-7
C[C@H](CO)N1C[C@H](C)[C@H](CN(C)S(=O)(=O)c2ccc(C(F)(F)F)cc2)OCc2ccccc2-c2ccccc2C1=O,0,2,-1,33*
COC(=O)c1ccc2nc(C3CCCCC3)c(Cc3ccccc3OC)n2c1,0,0,-1,20*
COc1ccc(CN(C)C[C@@H]2Oc3ccc(NC(=O)CCN4CCOCC4)cc3C(=O)N([C@@H](C)CO)C[C@H]2C)cc1,0,3,-7,21*
CO[C@@H]1CN(C)C(=O)c2ccc(NC(=O)Nc3ccc(F)cc3)cc2OC[C@H](C)NC[C@@H]1C,0,0,3,36*
SMILES,Xi reactivation,E-selectin induc,S100A4 MyoIIA,DENV2 CPE rescue
CCOC(=O)CN1CC23C=CC(O2)C(C(=O)NCCc2ccccc2)C3C1=O (stereo not drawn),0,·,24,22*
CCn1c(CNc2ccc(Cl)cc2)nnc1SCC#N,1,56*,1,-1
COc1cccc(N=Nc2ccc3ccccc3c2O)c1,0,·,122*,14
COc1ccc(CN(C)C[C@@H]2Oc3ccc(NC(=O)Nc4ccc(C(F)(F)F)cc4)cc3C(=O)N([C@@H](C)CO)C[C@@H]2C)cc1,0,0,1,-1
C[C@H](CO)N1C[C@H](C)[C@@H](CN(C)C(=O)C2CC2)Oc2cc(C#Cc3ccccc3)ccc2S1(=O)=O,0,0,-5,174*
O=C(NCCN1CCCCC1)Nc1ccc(Cl)cc1,0,·,-5,0
C[C@@H]1CCCCO[C@@H](CN(C)C(=O)Nc2cccc3ccccc23)[C@@H](C)CN([C@H](C)CO)C(=O)c2cc(NS(=O)(=O)c3ccc(F)cc3)ccc2O1,1,0,3,?
CCC(=O)NC1(C(F)(F)F)C(=O)Nc2c1c(=O)n(C)c(=O)n2C (stereo not drawn),·,8,·,·
COc1cccc(CNC(=O)[C@@H]2CCCN2C(=O)[C@@H]2CCCN2C(=O)c2cccs2)c1,0,0,4,2
O=C(C1=C[C@@H](c2ccc3c(c2)OCO3)C[C@@H](OCCCCO)O1)N1CCN(Cc2ccc3c(c2)OCO3)CC1,0,0,-1,-4
CC(OC(=O)C1CC(=O)N(Cc2ccco2)C1)C(=O)Nc1cccc(C#N)c1 (stereo not drawn),0,0,2,21*
C[C@@H]1CCCCO[C@H](CN(C)C(=O)Nc2cccc3ccccc23)[C@@H](C)CN([C@@H](C)CO)C(=O)c2cc(NS(=O)(=O)c3ccccc3)ccc2O1,0,·,5,34*
C[C@@H]1CN([C@@H](C)CO)C(=O)c2cc(NC(=O)C3CCCCC3)ccc2O[C@@H]1CN(C)C(=O)Nc1ccc2c(c1)OCO2,0,-1,0,-6
CS(=O)(=O)N1C[C@H](O)COC[C@H]2O[C@@H](CC(=O)NCc3ccc(-c4ccccc4)cc3)CC[C@@H]21,0,0,-4,79*
CCOC(=O)[C@]12CCC=C1N(CCC1=CCCCC1)C(=O)[C@H](CC(=O)NCCCCc1ccccc1)C2,0,·,-2,85*
COc1ccc(CN(C)C[C@@H]2OCCCC[C@H](C)Oc3ccc(NS(=O)(=O)c4cn(C)cn4)cc3C(=O)N([C@@H](C)CO)C[C@H]2C)cc1,-1,0,110*,-2
N#C[C@@H]1[C@H](c2ccccc2-c2cccc(F)c2)[C@H](CO)N1C(=O)C1CCCC1,0,1,1,37*
CCn1c(=O)ccc2cc([N+](=O)[O-])ccc21,0,0,6,-1
CCN(CC)c1ccc2nc3ccc(N)cc3[n+](-c3ccccc3)c2c1,0,92*,+,?
Cc1ccc(C(=O)c2oc3ccccc3c2NC(=O)c2cc(-c3cc(C)ccc3O)n[nH]2)cc1,9,6,32,0
O=C(CSc1ccc(-c2cccnc2)nn1)Nc1ccc(Br)cc1,0,0,4,30*
COc1ccc(NC(=O)CCc2c(C)nc3nc(CNC(=O)c4cccc(F)c4)nn3c2C)cc1OC,0,0,-3,1
Cc1ccc(S(=O)(=O)N(C)C[C@@H]2Oc3ccc(NC(=O)CCC(F)(F)F)cc3C(=O)N([C@H](C)CO)C[C@@H]2C)cc1,-1,0,3,47*
CCC(=O)Nc1ccc2c(c1)C(=O)N(C)C[C@@H](OC)[C@@H](C)CN(C(C)=O)[C@H](C)CO2,1,0,-3,16

# Assay outcomes: PubChem BioAssay, Broad Institute
